Results from ChEMBL document CHEMBL1155872, “Molecular features of the prazosin molecule required for activation of Transport-P” (Bioorg Med Chem, 2008).

Experiments:
Type in all cases: cell-based
GT1-1 [1] = test: Inhibition of prazosin uptake at transport-P transporter protein in mouse GT1-1 cells at 100 uM relative to desipramine
GT1-1 [2] = test: Activation of [3H]prazosin uptake at transport-P transporter protein in mouse GT1-1 cells at 1 uM relative to control
Outline: (§1)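 GT1-1 GnRH neurones grown in DMEM/Ham's F-12 (1:1) with 10% FBS, plated on poly-D-lysine/laminin-coated wells and used after 2–4 days in culture. Intact cells washed, then incubated 60 min at 37 °C with tracer [³H]prazosin 2 × 10^-10 M plus test compound. Plates iced, washed at 0 °C, solubilised in SDS/NaOH. Radioactivity counted by scintillation and normalised to protein (BCA). Result given as % activation of tracer uptake.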

GT1-1 [3] = test: Activation of [3H]prazosin uptake at transport-P transporter protein in mouse GT1-1 cells at 10 uM relative to control; outline: as §1
GT1-1 [4] = test: Activation of [3H]prazosin uptake at transport-P transporter protein in mouse GT1-1 cells at 100 uM relative to control; outline: as §1
[5] = Inhibition of prazosin uptake at transport-P transporter protein in mouse GT1-1 cells
Outline: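 GT1-1 GnRH neurones were grown on poly-D-lysine/laminin and uptake was run on intact cells after 2–4 days. Incubation was 60 min at 37 °C in DMEM/25 mM Hepes/0.5 mM ascorbate, pH 7.4, with [³H]prazosin 2 × 10^-10 M, unlabelled prazosin 10^-6 M and test compound. Cell-associated radioactivity was normalised to protein. IC50 was taken from concentration–response curves, in triplicate, with each experiment done twice.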

## COc1cc2nc(N3CCN(C(=O)c4ccco4)CC3)nc(NC(C)=O)c2cc1OC
GT1-1 [1]
  inhibition: 0%
GT1-1 [2]
  Activity: 0%
GT1-1 [3]
  Activity: 35%
GT1-1 [4]
  Activity: 206%

## Nc1nc(N2CCN(C(=O)c3ccccc3)CC2)nc2ccccc12
GT1-1 [1]
  inhibition: 73%
GT1-1 [2]
  Activity: 0%
GT1-1 [3]
  Activity: 0%
GT1-1 [4]
  Activity: 0%

## COc1cc2nc(N3CCC(C)CC3)nc(N)c2cc1OC
GT1-1 [1]
  inhibition: 85%
GT1-1 [2]
  Activity: 0%
GT1-1 [3]
  Activity: 13%
GT1-1 [4]
  Activity: 0%

## COc1cc2nc(N3CCN(C(=O)c4cccs4)CC3)nc(N)c2cc1OC
GT1-1 [2]
  Activity: 57%
GT1-1 [3]
  Activity: 161%

## COc1cc2nc(N3CCN(C(=O)c4ccco4)CC3)nc(Nc3ccccc3)c2cc1OC
[5]
  IC50: 4.5 µM
GT1-1 [1]
  inhibition: 80%
GT1-1 [2]
  Activity: 0%
GT1-1 [3]
  Activity: 0%
GT1-1 [4]
  Activity: 0%

## CCN(CC)c1nc(N2CCN(C(=O)c3ccco3)CC2)nc2cc(OC)c(OC)cc12
[5]
  IC50: 80 µM
GT1-1 [1]
  inhibition: 55%
GT1-1 [2]
  Activity: 0%
GT1-1 [3]
  Activity: 0%
GT1-1 [4]
  Activity: 0%

## c1ccc(OCCCN2CCCC2)cc1
[5]
  IC50: 0.46 µM

## COc1cc2nc(N3CCN(C(=O)c4ccco4)CC3)nc(O)c2cc1OC
GT1-1 [1]
  inhibition: 0%
GT1-1 [2]
  Activity: 0%
GT1-1 [3]
  Activity: 0%
GT1-1 [4]
  Activity: 0%

## c1cc2c(cc1OCCCCCN1CCCC1)CCCC2
[5]
  IC50: 0.19 µM

## Nc1nc(N2CCN(C(=O)c3ccco3)CC2)nc2cc3c(cc12)OCCO3
GT1-1 [1]
  inhibition: 42%
GT1-1 [2]
  Activity: 0%
GT1-1 [3]
  Activity: 74%
GT1-1 [4]
  Activity: 163%

## COc1cc2nc(N3CCN(C(=O)c4ccco4)CC3)nc(N)c2cc1OC
GT1-1 [2]
  Activity: 127%

## COc1cc2nc(N3CCN(C(=O)C(F)(F)F)CC3)nc(N)c2cc1OC
GT1-1 [1]
  inhibition: 31%
GT1-1 [2]
  Activity: 0%
GT1-1 [3]
  Activity: 0%
GT1-1 [4]
  Activity: 26%

## COc1cc2nc(N3CCN(C(=O)C4CCCO4)CC3)nc(N)c2cc1OC (racemic)
GT1-1 [1]
  inhibition: 41%
GT1-1 [2]
  Activity: 0%
GT1-1 [3]
  Activity: 0%
GT1-1 [4]
  Activity: 38%

## COc1cc2nc(N3CCN(C(=O)c4ccco4)CC3)nc(NCc3ccccc3)c2cc1OC
[5]
  IC50: 5.4 µM
GT1-1 [1]
  inhibition: 69%
GT1-1 [2]
  Activity: 0%
GT1-1 [3]
  Activity: 0%
GT1-1 [4]
  Activity: 0%

## COc1cc2nc(N3CCN(C(=O)c4ccccc4)CC3)nc(N)c2cc1OC
GT1-1 [1]
  inhibition: 63%
GT1-1 [2]
  Activity: 0%
GT1-1 [3]
  Activity: 40%
GT1-1 [4]
  Activity: 47%

## COc1cc2nc(N3CCCN(C(=O)c4ccco4)CC3)nc(N)c2cc1OC
GT1-1 [1]
  inhibition: 82%
GT1-1 [2]
  Activity: 0%
GT1-1 [3]
  Activity: 31%
GT1-1 [4]
  Activity: 0%

## COc1cc2nc(N3CCN(c4ccccc4)CC3)nc(N)c2cc1OC
[5]
  IC50: 5.2 µM
GT1-1 [1]
  inhibition: 93%
GT1-1 [2]
  Activity: 0%
GT1-1 [3]
  Activity: 13%
GT1-1 [4]
  Activity: 0%

## COc1cc2cnc(N3CCN(C(=O)c4ccco4)CC3)nc2cc1OC
GT1-1 [1]
  inhibition: 5%
GT1-1 [2]
  Activity: 0%
GT1-1 [3]
  Activity: 0%
GT1-1 [4]
  Activity: 0%

## CNc1nc(N2CCN(C(=O)c3ccco3)CC2)nc2cc(OC)c(OC)cc12
GT1-1 [1]
  inhibition: 0%
GT1-1 [2]
  Activity: 0%
GT1-1 [3]
  Activity: 55%
GT1-1 [4]
  Activity: 229%

## Nc1nc(N2CCN(C(=O)c3ccco3)CC2)nc2ccccc12
GT1-1 [1]
  inhibition: 64%
GT1-1 [2]
  Activity: 0%
GT1-1 [3]
  Activity: 0%
GT1-1 [4]
  Activity: 22%

## COc1cc2nc(N3CCN(C(C)=O)CC3)nc(N)c2cc1OC
GT1-1 [1]
  inhibition: 37%
GT1-1 [2]
  Activity: 0%
GT1-1 [3]
  Activity: 0%
GT1-1 [4]
  Activity: 61%

## COc1cc2nc(N3CCN(C(=O)c4ccco4)CC3)nc(N3CCOCC3)c2cc1OC
[5]
  IC50: 81 µM
GT1-1 [1]
  inhibition: 61%
GT1-1 [2]
  Activity: 0%
GT1-1 [3]
  Activity: 0%
GT1-1 [4]
  Activity: 0%

## COc1cc2nc(NCc3ccco3)nc(N)c2cc1OC
GT1-1 [1]
  inhibition: 71%
GT1-1 [2]
  Activity: 26%
GT1-1 [3]
  Activity: 43%
GT1-1 [4]
  Activity: 0%

## COc1cc2nc(NCCN3CCCCC3)nc(N)c2cc1OC
GT1-1 [1]
  inhibition: 52%
GT1-1 [2]
  Activity: 13%
GT1-1 [3]
  Activity: 29%
GT1-1 [4]
  Activity: 37%

## COc1cc2nc(N3CCN(C(=O)OCc4ccccc4)CC3)nc(N)c2cc1OC
GT1-1 [1]
  inhibition: 75%
GT1-1 [2]
  Activity: 0%
GT1-1 [3]
  Activity: 6%
GT1-1 [4]
  Activity: 0%
